Experimental data of several laboratories.
Protocols differ between the studies behind these lines.
Effect on: cell growth or viability

| Structure (SMILES) | cell line | technique | time | CC50 |
| --- | --- | --- | --- | --- |
| CCCCCCCCCCCCCCCCOP(=O)([O-])OCC[N+](C)(C)C | HaCaT | MTS | 24 h | > 20 µM |
| Cc1ncnc2c1c(SC(F)(F)F)cn2[C@@H]1O[C@H](CO)[C@@H](O)[C@H]1O | MRC-5 SV2 | resazurin | 72 h | 36.8 µM |
| O=C(N[C@@H](Cc1ccccc1)C(=O)c1ncc(-c2ccccc2)s1)[C@H](Cc1ccccc1)NC(=O)N1CCOCC1 | MRC-5 SV2 |  |  | > 64 µM |
| C[C@@H]1O[C@@H](OC[C@H]2O[C@@H](Oc3c(-c4ccc(O)c(O)c4)oc4cc(O)cc(O)c4c3=O)[C@H](O)[C@@H](O)[C@@H]2O)[C@H](O)[C@H](O)[C@H]1O | CEM-GFP | MTT | 48 h | > 250 µg/mL |
| O=C(N[C@@H](Cc1ccccc1)C(=O)c1ncc(-c2ccccc2)o1)[C@H](Cc1ccccc1)NC(=O)N1CCOCC1 | MRC-5 SV2 |  |  | > 64 µM |
| CCOC(=O)c1cn(CC(c2cn(C)c3ccc(C)cc23)c2cn(C)c3ccc(C)cc23)c(C)c1C(=O)OC | HaCaT | MTS | 24 h | > 20 µM |
| Cc1ccc(C(=O)Nc2ccc(S(=O)(=O)O)c3cc(S(=O)(=O)O)cc(S(=O)(=O)O)c23)cc1NC(=O)c1cccc(NC(=O)Nc2cccc(C(=O)Nc3cc(C(=O)Nc4ccc(S(=O)(=O)O)c5cc(S(=O)(=O)O)cc(S(=O)(=O)O)c45)ccc3C)c2)c1 | MRC-5 SV2 | resazurin | 72 h | > 64 µM |
| O=C(N[C@@H](Cc1ccccc1)C(=O)c1cn(COCc2ccccc2)nn1)[C@H](Cc1ccccc1)NC(=O)N1CCOCC1 | MRC-5 SV2 |  |  | > 64 µM |
| COC(=O)c1c(C)ncn1CC(c1c[nH]c2ccccc12)c1c[nH]c2ccccc12 | HaCaT | MTS | 24 h | > 20 µM |
| Cc1cn([C@H]2C[C@H](N=[N+]=[N-])[C@@H](CO)O2)c(=O)[nH]c1=O | CEM-GFP | MTT | 48 h | > 200 µg/mL |
| N=C(N)c1ccc(/N=N/Nc2ccc(C(=N)N)cc2)cc1 | MRC-5 SV2 | resazurin | 72 h | > 64 µM |
